Screening results: PubChem, several laboratories
Diaph act CS: counter-screen for diaphorase-based assays: diaphorase activators and chemical reducers; Diaphorase/resazurin coupled assay, resorufin fluorescence, 16 min; stronger effect = higher value; 1 = vehicle wells, 0 = NADH-free wells; activation factor at 20 µM; 190,000 tested, 0.005% active;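 active = diaphorase activity raised at least twofold by the compound at 20 µM; inactive = activation factor below 2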
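Assay system: Purified diaphorase enzyme from Clostridium kluyveri | Amount: Enzyme 0.07 U/mL final | Dosing: Compound 20 µM once, DMSO 1% | Timing: 16 min reaction at room temperature | Detection: Fluorescence, excitation 544 nm and emission 590 nm | Evaluation: Higher resorufin formation from activation or reduction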
ROMK primary: modulates human ROMK potassium channel activity | P48048 | Tet-inducible ROMK, thallium flux fluorescence; actives lie on both sides | B-score at 10 µM | 130,000 tested, 2% active | AID 1918;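 active = signal ratio slope over the read window, or its plate-corrected B-score, at least 3 SD from the plate mean, either direction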;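 note: B-score of the F/F0 ratio slope over 7 to 12 s after thallium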
Target sequence (P48048 whole entry, looked up): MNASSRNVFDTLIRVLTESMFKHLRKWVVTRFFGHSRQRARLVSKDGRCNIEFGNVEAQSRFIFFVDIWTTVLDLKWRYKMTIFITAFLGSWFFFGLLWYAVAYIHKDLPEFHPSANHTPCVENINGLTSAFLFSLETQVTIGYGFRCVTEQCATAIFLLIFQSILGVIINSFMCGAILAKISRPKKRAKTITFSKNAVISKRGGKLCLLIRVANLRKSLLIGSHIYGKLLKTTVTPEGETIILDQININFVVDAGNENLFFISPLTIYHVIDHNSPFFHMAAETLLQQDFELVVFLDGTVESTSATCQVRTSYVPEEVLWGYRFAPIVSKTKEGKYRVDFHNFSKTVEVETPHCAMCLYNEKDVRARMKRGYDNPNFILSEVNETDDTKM
Lmaj promast: Leishmania major promastigote growth inhibition | Leishmania major promastigotes, resazurin fluorescence viability | 200,000 tested, 9% active | inhibition, % at 10 µM; in the data active = inhibition above about 50%;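 note: promastigotes grown with compound for 44 hours at 28 °C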
Diaphorase inh: inhibits diaphorase or chemically oxidizes, flagging diaphorase assay artifacts; inhibition, % at 20 µM; diaphorase resazurin-to-resorufin fluorescence, NADH, 16 min; bacterial (C. kluyveri) enzyme, not human; 190,000 tested, 0.69% active;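 active = primary screen inhibition at 20 µM above a set limit, cut at about 50% in these data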;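 note: plate controls were DMSO with full reaction for no effect and wells lacking NADH for full effect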
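System: Diaphorase enzyme from Clostridium kluyveri | Amount: Enzyme working solution with 0.14 U/mL diaphorase | Benchmarks: No-NADH positive control and DMSO neutral control | Signal: Fluorescence of resorufin formed from resazurin, Ex 544/Em 590 nm | Schedule: 16-min room-temperature incubation before reading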
Cl transport mod: modulators of human KCC2 chloride dependent transport. B-score of Tl+ flux slope (higher = more flux/activation; lower = inhibition) at 10 µM. KCC2 cells, thallium flux FluoZin-2 fluorescence. 190,000 tested, 2.2% active. AID 1456;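 active = thallium flux slope and its plate-corrected score both differing from the plate sample mean at a set confidence after two filtering rounds, in either direction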;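 note: slope of fluorescence scaled to starting intensity during 10 to 20 s after thallium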
WT yeast gro inh: growth inhibition of WT yeast, mitochondrial fusion screen; mitochondrial fusion phenotypic screen, WT strain; inhibition, % at 10 µM; 190,000 tested, 2.1% active; in the data active = inhibition above about 58%; tested in S. cerevisiae
An asterisk follows results filed as active; i = inactive; · = no result shown. An excerpt weighted towards active compounds, which were near 12% of everything screened.

SMILES	Diaph act CS	ROMK primary	Lmaj promast	Diaphorase inh	Cl transport mod	WT yeast gro inh
CN(C)Cc1cc(C(C)(C)C)c(O)c(C(C)(C)C)c1	0.6	·	25.1	35.5	·	7.4
Cc1cc(CSc2ccccc2)ccc1NC(=O)c1ccc(CN2CCOCC2)cc1	0.9	0.412	62.9*	8.7	0.0837	5.2
CCN(CC)S(=O)(=O)c1cccc(C(=O)N/N=C/c2ccc([N+](=O)[O-])o2)c1	0.8	-0.65	99.8*	21.4	0.969	-7.5
Cc1ccc(C(C)C)cc1OCCOCCN1CCCC1	0.9	-0.494	99.8*	7.6	0.562	10.8
COc1ccc2cc3cc(C(=O)NCCN4CCN(c5ccccc5F)CC4)oc3nc2c1	0.9	·	27.4	8.1	·	16.0
N/C(Cc1ccccc1Sc1ccccc1)=N\O	0.9	2.22	2.7	6.4	-0.742	-8.3
O=[N+]([O-])c1ccccc1Oc1ccc(C(F)(F)F)cn1	1	-0.384	3.2	-2.6	0.574	2.1
COc1ccc(S(=O)(=O)Oc2cccc(/C=N/N=C3/NC(=O)C(CC(=O)O)S3)c2)cc1 (configuration not stated)	0.9	0.532	4.4	8.2	-0.0345	7.0
Cc1c(NS(=O)(=O)c2ccc(N3CCCCC3)c([N+](=O)[O-])c2)c(=O)n(-c2ccccc2)n1C	0.7	-0.487	-3.8	27.7	-1.04	-10.0
CCOC(=O)C1=C(O)/C(=C/c2ccccn2)SC1=Nc1ccc(Cl)cc1	0.8	-1.3	65.3*	24.6	0.161	20.9
COc1ccc(-c2cnc[nH]2)cc1	1.1	0.474	-1.2	-7.6	0.667	-4.3
O=C1c2ccccc2NC(c2ccc(Cl)cc2Cl)N1Cc1ccccc1 (configuration not stated)	0.9	-0.721	82.1*	9.8	-0.085	80.6*
CC1(C2CC2)NC(=O)N(CC(=O)Nc2ccccc2-c2ccccc2)C1=O (configuration not stated)	1	0.0972	1.2	2.1	1.68	1.3
O=C(COC(=O)Cc1c(Cl)cccc1Cl)Nc1ccccc1-c1ccccc1	0.9	-0.0359	18.1	12.1	-0.179	80.6*
CC(=O)N(c1ccccc1)C1CCCC1	0.9	-0.271	-5.0	8.3	-0.0968	-14.1
Nn1c(SCC(=O)NC(=O)Nc2ccc3c(c2)OCCO3)nnc1C1CC1	0.8	-0.997	-4.3	20.6	0.99	9.3
COc1ccc(CN2CCn3ncc(C(=O)Nc4cc(C)cc(C)c4)c3C2=O)cc1	0.8	·	1.8	20.1	-0.204	-17.1
COC(=O)C(Cc1ccccc1)P(=O)(c1ccccc1)c1ccccc1 (configuration not stated)	1	-0.0255	2.7	-3.1	-0.0409	-16.0
C=CCC(C=C)[N+]1(CC(=O)OC)CCCCC1 (configuration not stated)	0.9	0.00282	3.1	8.8	0.294	3.7
COc1ccccc1CNc1ccc(N2CCCCC2)cc1	0.3	·	22.4	65.4*	0.196	15.3
COc1cc2c(cc1NC(=O)CN(C)Cc1cccc(OC)c1OC)oc1ccccc12	1	0.483	5.7	2.1	-0.00462	19.1
N#CC1=C(N)NC(SCC(=O)c2ccc(Br)cc2)=C(C#N)C12CCCCC2	0.9	-0.848	99.9*	12.5	-2.83	78.2*
Cc1nc2c(-c3ccc(F)cc3)c(C)nn2c(C)c1CCC(=O)NC(C)CCc1ccco1 (configuration not stated)	0.9	·	100.0*	13.5	-2.69	9.9
COc1ccccc1Nc1nc(C2(C)CCC(=O)O2)cs1 (configuration not stated)	0.9	·	11.7	14.7	-2.49	-4.4
CC(C)CCN(C(=S)Nc1cccc(F)c1)C(C)c1cccs1 (configuration not stated)	0.9	-0.811	21.4	13.0	0.581	59.4*
CCN1CCN(CCNC(=O)c2cn(C(C)c3ccccc3F)nn2)CC1 (configuration not stated)	0.9	·	-3.0	6.8	2.8	-9.8
CC1=NN(C(N)=S)C(=O)C1N=Nc1ccccc1C (configuration not stated)	0.9	·	8.2	8.9	17.7*	65.3*
COc1ccc(/C=N/NC(=O)c2nc(-c3ccccc3)cc(-c3ccccc3)n2)cc1O	0.7	0.0623	98.9*	25.3	-0.53	36.1
Cc1ncc(CN2CCC(CO)(Cc3ccccc3)CC2)s1	1.1	0.311	89.1*	-8.8	·	28.1
